Assays:
Rattus norvegicus [1] = organism: Rattus norvegicus; experiment: Concentration required to inhibit antigen-induced release of histamine (AIR) by 50% from rat peritoneal mast cells (RMC) (in vitro); type: functional, cell-based; settings: Mast cell, read-out: I-50
How it was run: (§1)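 Rat peritoneal mast cells passively sensitized in vitro with rat anti-ovalbumin serum; compounds dissolved in Me2SO (final 0.17%). Antigen-induced and spontaneous (no antigen) histamine release measured after 15-min incubation; released and residual extracted histamine determined fluorometrically on an AutoAnalyzer.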

Rattus norvegicus [2] = organism: Rattus norvegicus; experiment: Concentration required to inhibit antigen-induced release of histamine (AIR) by 50% from rat peritoneal mast cells (RMC) (in vitro).; type: functional, cell-based; how it was run: as §1
Rattus norvegicus [3] = experiment: Inhibition of IgE-mediated passive cutaneous anaphylaxis (PCA) by 50% in rat dosed perorally; settings: po
Rattus norvegicus [4] = organism: Rattus norvegicus; experiment: Concentration required to inhibit antigen-induced release of histamine (AIR) by 50% from rat peritoneal mast cells (RMC) (in vitro); f = Stimulation of AIR; type: functional, cell-based; how it was run: as §1

IC50 (Rattus norvegicus [1]) [µM] | Structure (SMILES) | ED50 (Rattus norvegicus [3]) [mg/kg] | other results
1 | CCOC(=O)c1ccc2oc(-c3nnc(O)o3)nc2c1 |  | 
0.4 | Cc1ccc2oc(-c3nnc(O)o3)nc2c1 | 2 | 
33 | Oc1nnc(-c2cc3ccccc3[nH]2)o1 |  | 
0.9 | Cn1c(-c2nnc(O)o2)nc2ccccc21 | 1 | 
0.35 | Oc1nnc(-c2nc3cc(Cl)ccc3o2)o1 | 16 | 
1.4 | CC(=O)n1nc(-c2nc3ccccc3o2)oc1=O |  | 
60 | Oc1n[nH]c(-c2nc3ccccc3o2)n1 |  | 
5 | Cc1ccc2nc(-c3nnc(O)o3)oc2c1 | 2 | 
1.5 | Oc1nnc(-c2cc3ccccc3o2)o1 | 2 | 
1.2 | Oc1nnc(-c2nc3ccccc3o2)o1 | 3 | 
0.5 | CC(=O)n1nc(-c2nc3ccccc3n2C)oc1=O |  | 
0.3 | COC(=O)c1cc(OC)c2oc(-c3nnc(O)o3)nc2c1 | 9 | 
0.2 | Oc1nnc(-c2sc3ccccc3c2Cl)o1 | > 125 | 
6 | Cc1ccc2c(c1)nc(-c1nnc(O)o1)n2C | 5 | 
1 | Cc1cccc2oc(-c3nnc(O)o3)nc12 |  | 

More lines, now with the values behind:

Structure (SMILES) | IC50 (Rattus norvegicus [1]) [µM] | ED50 (Rattus norvegicus [3]) [mg/kg] | other results
CCOC(=O)n1nc(-c2nc3cc(C)ccc3n2C)oc1=O |  |  | I-50 (Rattus norvegicus [2]): Stimulation of AIR
O=C([O-])c1cc(=O)c2c(OCC(O)COc3cccc4oc(C(=O)[O-])cc(=O)c34)cccc2o1.[Na+].[Na+] [CROMOLYN SODIUM] | 3 | 6 | 
CC1=C(c2nnc(O)o2)Cc2ccccc21 |  | > 100 | I-50 (Rattus norvegicus [2]): Stimulation of AIR
CCOC(=O)n1nc(-c2nc3ccccc3n2C)oc1=O |  |  | I-50 (Rattus norvegicus [2]): Stimulation of AIR
CCOC(=O)n1nc(-c2nc3ccccc3o2)oc1=O |  |  | I-50 (Rattus norvegicus [2]): Stimulation of AIR
CCOC(=O)Cn1nc(-c2nc3ccccc3o2)oc1=O |  |  | I-50 (Rattus norvegicus [2]): Stimulation of AIR
O=C(/C=C/c1ccccc1)n1nc(-c2nc3ccccc3o2)oc1=O | 15 |  | 
CCOC(=O)n1nc(-c2nc3ccc(C)cc3o2)oc1=O |  |  | I-50 (Rattus norvegicus [2]): Stimulation of AIR
Cn1c(-c2n[nH]c(O)n2)nc2ccccc21 |  |  | I-50 (Rattus norvegicus [4]): Stimulation of AIR
Oc1nnc(-c2cc3cc(Cl)ccc3[nH]2)o1 |  | 9 | 
Cn1nc(-c2nc3ccccc3o2)oc1=O |  |  | I50 (Rattus norvegicus [4]): Stimulation of AIR

Source: ChEMBL document CHEMBL1122783, “Synthesis of 2-(2,3-dihydro-2-oxo-1,3,4-oxadiazol-5-yl) benzo heterocycles. A novel series of orally active antiallergic agents” (J Med Chem, 1984)
